Experimental data published in ChEMBL document CHEMBL2021781, “Dual targeting of histone deacetylase and topoisomerase II with novel bifunctional inhibitors” (J Med Chem, 2012).
pIC50: −log10 of the molar value. Calls of active or inactive are those of the source. The rule behind the calls is not given here.

Legend:
[1] = molecular target: T1, Histone deacetylase (Homo sapiens) (UniProt Q13547+O15379+Q9UBN7+Q92769+Q9UQL6+Q8WUI4+Q9BY41+Q96DB2+P56524+Q9UKV0+Q969S8); experiment: Inhibition of HDAC in human DU145 cells assessed as upregulation of p21 expression at IC50 concentration after 4 hrs by Western blot analysis relative to control; assay type: cell-based; conditions: DU-145
Outline: (§1)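 Lysed in RIPA with protease inhibitors, cleared 14,000 RPM at 4°C. Immunoblotted, probing acetylated versus total tubulin; p21 also checked. Near-infrared detection at 700/800 nm.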

[2] = molecular target: T2, Protein deacetylase HDAC6 (Homo sapiens) (UniProt Q9UBN7); experiment: Inhibition of HDAC6-mediated tubulin acetylation in human DU145 cells at 90 nM after 4 hrs by Western blot analysis; assay type: cell-based; conditions: DU-145
T2 sequence (whole entry): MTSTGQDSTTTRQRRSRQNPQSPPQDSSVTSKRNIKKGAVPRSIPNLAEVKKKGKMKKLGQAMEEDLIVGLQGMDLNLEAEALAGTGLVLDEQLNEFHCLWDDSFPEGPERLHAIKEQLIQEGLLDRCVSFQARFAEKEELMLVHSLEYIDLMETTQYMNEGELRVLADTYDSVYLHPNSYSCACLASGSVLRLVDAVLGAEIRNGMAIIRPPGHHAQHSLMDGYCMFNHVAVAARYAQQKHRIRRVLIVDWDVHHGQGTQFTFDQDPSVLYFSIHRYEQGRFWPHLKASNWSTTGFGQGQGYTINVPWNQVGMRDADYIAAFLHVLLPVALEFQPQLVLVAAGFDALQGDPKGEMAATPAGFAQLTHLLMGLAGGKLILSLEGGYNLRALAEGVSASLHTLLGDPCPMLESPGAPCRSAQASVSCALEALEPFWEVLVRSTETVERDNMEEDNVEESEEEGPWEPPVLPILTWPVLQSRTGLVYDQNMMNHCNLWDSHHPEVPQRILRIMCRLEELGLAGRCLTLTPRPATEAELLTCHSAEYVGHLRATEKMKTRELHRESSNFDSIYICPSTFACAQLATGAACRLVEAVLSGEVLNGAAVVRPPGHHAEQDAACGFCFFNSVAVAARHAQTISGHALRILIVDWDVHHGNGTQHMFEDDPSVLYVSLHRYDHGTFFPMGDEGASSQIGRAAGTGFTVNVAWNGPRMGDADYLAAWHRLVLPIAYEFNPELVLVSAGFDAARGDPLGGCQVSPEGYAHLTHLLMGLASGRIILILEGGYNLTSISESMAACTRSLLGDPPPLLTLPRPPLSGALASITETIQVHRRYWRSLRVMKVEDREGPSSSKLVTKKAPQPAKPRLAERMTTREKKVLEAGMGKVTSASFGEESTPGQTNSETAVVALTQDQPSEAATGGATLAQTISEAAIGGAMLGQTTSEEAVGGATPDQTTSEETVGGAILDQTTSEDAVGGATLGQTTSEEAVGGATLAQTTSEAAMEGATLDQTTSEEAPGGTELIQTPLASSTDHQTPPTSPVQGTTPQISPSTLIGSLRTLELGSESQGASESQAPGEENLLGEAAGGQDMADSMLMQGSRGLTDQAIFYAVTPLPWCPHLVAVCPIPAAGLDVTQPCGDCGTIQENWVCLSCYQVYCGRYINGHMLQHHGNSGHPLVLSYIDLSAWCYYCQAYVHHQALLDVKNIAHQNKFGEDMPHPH
Outline: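 DU-145 cells passaged 24 h before dosing, then treated 4 h, with no more than 0.1% DMSO including controls. Lysis in RIPA buffer with protease inhibitors, protein quantified against a BSA standard, SDS-PAGE and transfer. Blots probed with rabbit anti-tubulin and mouse anti-acetyl tubulin, read by near-infrared imaging at 700/800 nm.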

[3] = molecular target: T1, Histone deacetylase (Homo sapiens); experiment: Inhibition of HDAC in human DU145 cells assessed as upregulation of p21 expression at 5 times IC50 concentration after 4 hrs by Western blot analysis relative to control; assay type: cell-based; conditions: DU-145; outline: as §1
[4] = molecular target: DNA topoisomerase 2-alpha (Homo sapiens) (UniProt P11388); experiment: Inhibition of Topoisomerase 2 assessed as kinetoplast DNA decatenation at 50 uM after 10 mins by electrophoretic analysis
Chain of DNA topoisomerase 2-alpha (Homo sapiens) (P11388 whole entry): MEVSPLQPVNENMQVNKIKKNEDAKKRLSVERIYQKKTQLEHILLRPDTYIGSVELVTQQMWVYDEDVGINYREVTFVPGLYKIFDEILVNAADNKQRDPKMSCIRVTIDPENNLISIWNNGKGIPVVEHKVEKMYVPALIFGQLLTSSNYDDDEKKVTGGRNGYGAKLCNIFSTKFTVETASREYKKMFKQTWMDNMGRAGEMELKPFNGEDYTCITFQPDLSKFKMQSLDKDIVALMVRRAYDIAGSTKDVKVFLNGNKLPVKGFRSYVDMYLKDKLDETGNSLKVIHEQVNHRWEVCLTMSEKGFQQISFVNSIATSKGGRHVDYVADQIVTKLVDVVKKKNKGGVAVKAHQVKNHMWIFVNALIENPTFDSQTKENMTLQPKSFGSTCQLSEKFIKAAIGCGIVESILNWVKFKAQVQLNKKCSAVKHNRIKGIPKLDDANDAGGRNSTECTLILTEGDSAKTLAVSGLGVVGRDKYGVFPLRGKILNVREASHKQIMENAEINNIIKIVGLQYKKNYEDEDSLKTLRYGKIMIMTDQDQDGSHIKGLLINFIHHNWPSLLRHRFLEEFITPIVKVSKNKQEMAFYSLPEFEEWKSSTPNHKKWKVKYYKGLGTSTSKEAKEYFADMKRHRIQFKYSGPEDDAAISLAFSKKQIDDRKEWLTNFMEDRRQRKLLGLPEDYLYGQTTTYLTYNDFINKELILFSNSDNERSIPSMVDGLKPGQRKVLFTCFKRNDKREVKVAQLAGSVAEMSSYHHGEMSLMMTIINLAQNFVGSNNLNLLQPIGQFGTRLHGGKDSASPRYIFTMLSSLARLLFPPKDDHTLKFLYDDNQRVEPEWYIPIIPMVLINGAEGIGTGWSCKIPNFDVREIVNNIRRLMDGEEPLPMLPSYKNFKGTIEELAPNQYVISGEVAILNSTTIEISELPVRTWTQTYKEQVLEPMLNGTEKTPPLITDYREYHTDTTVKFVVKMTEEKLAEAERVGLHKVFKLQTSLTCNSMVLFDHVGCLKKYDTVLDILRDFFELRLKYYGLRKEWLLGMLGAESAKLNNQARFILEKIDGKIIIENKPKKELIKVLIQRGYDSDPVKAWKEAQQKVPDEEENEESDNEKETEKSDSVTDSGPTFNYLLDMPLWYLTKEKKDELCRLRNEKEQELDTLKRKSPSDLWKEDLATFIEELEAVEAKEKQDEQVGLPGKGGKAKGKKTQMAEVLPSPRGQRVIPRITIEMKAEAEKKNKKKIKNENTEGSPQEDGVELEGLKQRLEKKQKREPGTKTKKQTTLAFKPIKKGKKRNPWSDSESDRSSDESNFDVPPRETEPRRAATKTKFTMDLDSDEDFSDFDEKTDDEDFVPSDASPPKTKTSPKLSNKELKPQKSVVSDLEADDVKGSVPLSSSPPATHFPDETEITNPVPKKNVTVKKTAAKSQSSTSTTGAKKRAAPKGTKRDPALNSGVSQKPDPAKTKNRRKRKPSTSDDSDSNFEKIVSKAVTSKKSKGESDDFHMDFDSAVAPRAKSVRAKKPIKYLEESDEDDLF

[5] = Drug uptake in human DU145 cell perinuclear region at 1 uM after 4 hrs by confocal microscopic analysis; assay type: ADME, cell-based; conditions: du-145, 4 h
Outline: (§2)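 Cells plated on glass coverslips 24 h ahead, then given fresh media with compound at 1 μM for 4 h. After a PBS wash, coverslips were mounted and intracellular distribution imaged by confocal microscopy, excitation 488 nm. Done in DU-145 cells, with A549 lung tumor cells also examined.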

[6] = molecular target: DNA topoisomerase 2-alpha (Homo sapiens) (UniProt P11388); experiment: Inhibition of topoisomerase 2 in human DU145 cells assessed as stabilization of enzyme-DNA cleavage complex at 90 nM after 72 hrs by immunoblot analysis; assay type: cell-based; conditions: DU-145
SK-MES-1 = experiment: Antiproliferative activity against human SKMES1 cells after 72 hrs by MTS assay; assay type: functional, cell-based; conditions: SK-MES-1, 72 h
[7] = molecular target: T1, Histone deacetylase (Homo sapiens); experiment: Inhibition of HDAC in human DU145 cells assessed as histone H3 hyperacetylation at 0.1 to 0.5 uM after 24 hrs by Western blot analysis; assay type: cell-based; conditions: DU-145
Outline: (§3)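 DU-145 cells passaged 24 h before dosing, then exposed 24 h to compound in growth medium (final DMSO 0.1%); controls received 0.1% DMSO. Lysed in RIPA with protease inhibitors at 4°C, cleared at 14,000 × g. Protein quantified against BSA, boiled, transferred to nitrocellulose. Probed for acetyl-H3, acetyl-H4 and p21waf1 with actin loading control; read by near-infrared scanning at 700/800 nm.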

[8] = molecular target: T2, Protein deacetylase HDAC6 (Homo sapiens); experiment: Inhibition of HDAC6-mediated tubulin acetylation in human DU145 cells at 500 nM after 4 hrs by Western blot analysis; assay type: cell-based; conditions: DU-145; outline: as §1
MCF7 = experiment: Antiproliferative activity against human MCF7 cells after 72 hrs by MTS assay; assay type: functional, cell-based; conditions: MCF7, 72 h
[9] = molecular target: DNA topoisomerase 2-alpha (Homo sapiens) (UniProt P11388); experiment: Inhibition of topoisomerase 2 in human DU145 cells assessed as stabilization of enzyme-DNA cleavage complex at 90 nM after 30 mins by immunoblot analysis; assay type: cell-based; conditions: DU-145
[10] = Drug uptake in human A549 cell nucleus at 1 uM after 4 hrs by confocal microscopic analysis; assay type: ADME, cell-based; conditions: a549, 4 h
Outline: (§4)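 Cells plated on glass coverslips 24 h beforehand, then incubated in fresh medium with compound at 1 μM for 4 h. Washed with PBS, coverslips mounted and imaged by confocal microscopy at 488 nm excitation. DU-145 (prostate carcinoma) shown in main text; A549 lung tumour cells treated likewise.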

[11] = Drug uptake in human DU145 cell nucleus at 1 uM after 4 hrs by confocal microscopic analysis; assay type: ADME, cell-based; conditions: du-145, 4 h; outline: as §4
[12] = molecular target: T1, Histone deacetylase (Homo sapiens); experiment: Inhibition of HDAC in human DU145 cells assessed as upregulation of p21waf1 protein expression at 0.1 uM after 24 hrs by Western blot analysis; assay type: cell-based; conditions: DU-145; outline: as §3
[13] = molecular target: T1, Histone deacetylase (Homo sapiens); experiment: Inhibition of HDAC in human DU145 cells assessed as histone H4 acetylation after 24 hrs by Western blot analysis; assay type: cell-based; conditions: DU-145; outline: as §3
[14] = Drug uptake in human A549 cell perinuclear region at 1 uM after 4 hrs by confocal microscopic analysis; assay type: ADME, cell-based; conditions: a549, 4 h; outline: as §2
DU-145 = experiment: Antiproliferative activity against human DU145 cells after 72 hrs by MTS assay; assay type: functional, cell-based; conditions: DU-145, 72 h
Outline: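 DU-145 cells passaged 24 h before dosing and exposed 72 h; compounds from 10 mM DMSO stocks; controls given media with 0.1% DMSO; 37°C, 5% CO2. Viability read by MTS assay, with Trypan Blue staining also used. IC50 from the average of two experiments, each run in triplicate.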

Histone deacetylase 8 = molecular target: T3, Histone deacetylase 8 (Homo sapiens, UniProt Q9BY41); experiment: Inhibition of HDAC8 in human HeLa cell nuclear extract using Fluor de Lys as substrate after 15 mins by fluorometric analysis
T3 sequence (Q9BY41 whole entry): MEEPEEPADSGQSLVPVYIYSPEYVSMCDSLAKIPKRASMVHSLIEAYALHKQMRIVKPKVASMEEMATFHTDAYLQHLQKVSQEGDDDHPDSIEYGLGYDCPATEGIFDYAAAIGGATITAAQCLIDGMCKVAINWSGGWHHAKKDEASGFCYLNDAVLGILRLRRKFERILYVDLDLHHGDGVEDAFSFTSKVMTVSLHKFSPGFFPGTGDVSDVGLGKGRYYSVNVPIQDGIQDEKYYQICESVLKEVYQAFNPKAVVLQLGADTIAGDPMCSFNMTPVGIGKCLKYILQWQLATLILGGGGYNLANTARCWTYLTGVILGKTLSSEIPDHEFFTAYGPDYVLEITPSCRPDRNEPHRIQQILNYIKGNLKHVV

[15] = molecular target: Histone deacetylase (HDAC1 and HDAC2) (Homo sapiens, UniProt Q13547+Q92769); experiment: Inhibition of HDAC1/2 in human HeLa cell nuclear extract using Fluor de Lys as substrate after 15 mins by fluorometric analysis; assay type: protein assay
[16] = molecular target: T4, Protein deacetylase HDAC6 (Homo sapiens, UniProt Q9UBN7); experiment: Inhibition of HDAC6 in human HeLa cell nuclear extract using Fluor de Lys as substrate after 15 mins by fluorometric analysis
T4 sequence (Q9UBN7 whole entry): T2 sequence (whole entry)

Histone deacetylase 1 = Histone deacetylase 1 (Homo sapiens, UniProt Q13547); experiment: Inhibition of HDAC1 in human HeLa cell nuclear extract using Fluor de Lys as substrate after 15 mins by fluorometric analysis
Chain of Histone deacetylase 1 (Q13547 whole entry): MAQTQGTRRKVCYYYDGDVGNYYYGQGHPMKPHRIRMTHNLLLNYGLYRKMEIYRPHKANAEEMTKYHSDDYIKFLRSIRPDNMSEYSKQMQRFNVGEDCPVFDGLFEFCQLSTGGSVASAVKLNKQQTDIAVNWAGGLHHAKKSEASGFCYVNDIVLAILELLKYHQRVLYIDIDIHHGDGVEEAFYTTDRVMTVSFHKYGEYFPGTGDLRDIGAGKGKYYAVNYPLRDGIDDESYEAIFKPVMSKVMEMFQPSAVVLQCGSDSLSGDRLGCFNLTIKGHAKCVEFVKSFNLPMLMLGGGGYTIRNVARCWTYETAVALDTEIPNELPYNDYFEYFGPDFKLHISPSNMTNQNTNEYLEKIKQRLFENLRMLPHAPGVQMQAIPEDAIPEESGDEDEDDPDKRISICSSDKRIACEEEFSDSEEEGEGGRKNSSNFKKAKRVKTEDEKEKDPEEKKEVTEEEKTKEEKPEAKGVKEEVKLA

[17] = Drug uptake in human A549 cell vesicle like body at 1 uM after 4 hrs by confocal microscopic analysis; assay type: ADME, cell-based; conditions: a549, 4 h; outline: as §4
[18] = molecular target: T2, Protein deacetylase HDAC6 (Homo sapiens); conditions: DU-145, 10 uM
[19] = molecular target: DNA topoisomerase 2-alpha (Homo sapiens) (UniProt P11388); experiment: Inhibition of topoisomerase 2 in human DU145 cells assessed as stabilization of enzyme-DNA cleavage complex at […] after 30 mins by immunoblot analysis; assay type: cell-based; conditions: DU-145
[20] = molecular target: DNA topoisomerase 2-alpha (Homo sapiens) (UniProt P11388); experiment: Inhibition of topoisomerase 2 in human DU145 cells assessed as stabilization of enzyme-DNA cleavage complex at […] after 72 hrs by immunoblot analysis; assay type: cell-based; conditions: DU-145
[21] = Drug uptake in human DU145 cell vesicle like body at 1 uM after 4 hrs by confocal microscopic analysis; assay type: ADME, cell-based; conditions: du-145, 4 h; outline: as §4

Structure (SMILES) | Activity [1] | Activity [3] | inhibition [4] | pIC50 (SK-MES-1) | pIC50 (MCF7) | pIC50 (DU-145) | pIC50 (Histone deacetylase 8) | IC50 [15] | pIC50 [16] | pIC50 (Histone deacetylase 1) | other results
COc1cccc2c1C(=O)c1c(O)c3c(c(O)c1C2=O)C[C@@](O)(C(C)=O)C[C@@H]3O[C@H]1C[C@H](N)[C@H](O)[C@H](C)O1 [DAUNORUBICIN] | inactive | inactive | Active | 6.77 | 6.02 | 7.05 |  |  |  |  | inhibition [2]: inactive; Drug uptake [5]: Active; inhibition [6]: Active; inhibition [7]: Active; inhibition [8]: Active; inhibition [9]: Active; Drug uptake [10]: Active; Drug uptake [11]: Active; inhibition [12]: inactive; inhibition [13]: Dose-dependent effect; Drug uptake [14]: Active
COc1cccc2c1C(=O)c1c(O)c3c(c(O)c1C2=O)C[C@@](O)(C(C)=O)C[C@@H]3O[C@H]1C[C@H](NCc2ccc(-c3cn(CCCCCCC(=O)NO)nn3)cc2)[C@H](O)[C@H](C)O1 |  |  | Active | 5.48 | 4.97 | 5.53 | 6.15 | 0.9 nM | 7.70 | 8.10 | 
COc1cccc2c1C(=O)c1c(O)c3c(c(O)c1C2=O)C[C@@](O)(C(C)=O)C[C@@H]3O[C@H]1C[C@H](NCc2ccc(-c3cn(CCCCCCCC(=O)NO)nn3)cc2)[C@H](O)[C@H](C)O1 |  |  | Active | 5.58 | 4.83 | 5.69 | 6.42 | 4.2 nM | 7.72 | 7.96 | 
O=C(CCCCCCC(=O)Nc1ccccc1)NO [VORINOSTAT] |  |  |  |  |  | 5.67 |  |  |  |  | 
COc1cccc2c1C(=O)c1c(O)c3c(c(O)c1C2=O)C[C@@](O)(C(C)=O)C[C@@H]3O[C@H]1C[C@H](NCc2ccc(-c3cn(CCCCC(=O)NO)nn3)cc2)[C@H](O)[C@H](C)O1 |  |  | Active | 4.82 | 4.61 | 5.27 |  | 89.9 nM | 6.26 | 5.34 | 
COc1cccc2c1C(=O)c1c(O)c3c(c(O)c1C2=O)C[C@@](O)(C(C)=O)C[C@@H]3O[C@H]1C[C@H](NCc2ccc(-c3cn(CCCCCC(=O)NO)nn3)cc2)[C@H](O)[C@H](C)O1 | inactive | inactive | Active | 5.33 | 4.87 | 5.79 | 5.38 |  | 7.52 |  | Drug uptake [17]: Active; inhibition [18]: Active; inhibition [19]: Active; inhibition [20]: inactive; Drug uptake [21]: Active
